Test results taken from ChEMBL document CHEMBL1122887, “Structure-activity studies on the N-terminal region of growth hormone releasing factor” (1985).
Active and inactive are the calls of the source.

What was measured:
Rattus norvegicus [1] = assay: Percent growth hormone releasing activity in anesthetized rat relative to hpGRF (1-29)NH2; type: functional
Method in brief: (§1)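 In pentobarbital-anesthetized male Charles River rats (6–9/group), two subcutaneous analogue doses and GRF(1-29)NH₂ reference doses were given. Plasma GH was measured by radioimmunoassay in jugular blood taken 15 min post-injection. Relative potency with 95% confidence limits came from a four-point assay design by Pugsley's method. Not active means no activity at the doses tested.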

Rattus norvegicus [2] = assay: Effect on plasma growth hormone in anesthetized rat at a dose of 25 ug/100 g of body weight; type: functional
Method in brief: (§2)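 Male Charles River rats (175–350 g) anesthetized with sodium pentobarbital (6 mg/100 g body wt); 30 min later, 6–9 per group received a single subcutaneous 0.5-mL injection of saline, GRF(1-29)NH₂ reference, or one of two analogue doses. Jugular vein blood was drawn 15 min post-injection, and plasma GH was measured by radioimmunoassay, reported as ng/mL ± SE.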

Rattus norvegicus [3] = assay: Effect on plasma growth hormone in anesthetized rat at a dose of 5 ug/100 g of body weight; type: functional; method in brief: as §2
Rattus norvegicus [4] = assay: Percent growth hormone releasing activity in anesthetized rat relative to hpGRF (1-29)NH2; Not active; type: functional, organism-based; method in brief: as §1

Structure (SMILES)	Activity (Rattus norvegicus [1]) [%]	also measured
CC[C@H](C)[C@H](NC(=O)[C@H](C)NC(=O)[C@H](CC(=O)O)NC(=O)[C@@H](C)NC(=O)[C@@H](N)Cc1ccc(O)cc1)C(=O)N[C@@H](Cc1ccccc1)C(=O)N[C@H](C(=O)N[C@@H](CC(N)=O)C(=O)N[C@@H](CO)C(=O)N[C@@H](Cc1ccc(O)cc1)C(=O)N[C@@H](CCCN=C(N)N)C(=O)N[C@@H](CCCCN)C(=O)N[C@H](C(=O)N[C@@H](CC(C)C)C(=O)NCC(=O)N[C@@H](CCC(N)=O)C(=O)N[C@@H](CC(C)C)C(=O)N[C@@H](CO)C(=O)N[C@@H](C)C(=O)N[C@@H](CCCN=C(N)N)C(=O)N[C@@H](CCCCN)C(=O)N[C@@H](CC(C)C)C(=O)N[C@@H](CC(C)C)C(=O)N[C@@H](CCC(N)=O)C(=O)N[C@@H](CC(=O)O)C(=O)N[C@H](C(=O)N[C@@H](CCSC)C(=O)N[C@@H](CO)C(=O)N[C@@H](CCCN=C(N)N)C(N)=O)[C@@H](C)CC)C(C)C)[C@@H](C)O	5146	–
CC[C@H](C)[C@H](NC(=O)[C@H](C)NC(=O)[C@H](CC(=O)O)NC(=O)[C@H](C)NC(=O)[C@H](Cc1ccc(O)cc1)NC(C)=O)C(=O)N[C@@H](Cc1ccccc1)C(=O)N[C@H](C(=O)N[C@@H](CC(N)=O)C(=O)N[C@@H](CO)C(=O)N[C@@H](Cc1ccc(O)cc1)C(=O)N[C@@H](CCCN=C(N)N)C(=O)N[C@@H](CCCCN)C(=O)N[C@H](C(=O)N[C@@H](CC(C)C)C(=O)NCC(=O)N[C@@H](CCC(N)=O)C(=O)N[C@@H](CC(C)C)C(=O)N[C@@H](CO)C(=O)N[C@@H](C)C(=O)N[C@@H](CCCN=C(N)N)C(=O)N[C@@H](CCCCN)C(=O)N[C@@H](CC(C)C)C(=O)N[C@@H](CC(C)C)C(=O)N[C@@H](CCC(N)=O)C(=O)N[C@@H](CC(=O)O)C(=O)N[C@H](C(=O)N[C@@H](CCSC)C(=O)N[C@@H](CO)C(=O)N[C@@H](CCCN=C(N)N)C(N)=O)[C@@H](C)CC)C(C)C)[C@@H](C)O	1224	–
CC[C@H](C)[C@H](NC(=O)[C@H](C)NC(=O)[C@H](CC(=O)O)NC(=O)[C@@H](C)NC(=O)[C@@H](Cc1ccc(O)cc1)NC(C)=O)C(=O)N[C@@H](Cc1ccccc1)C(=O)N[C@H](C(=O)N[C@@H](CC(N)=O)C(=O)N[C@@H](CO)C(=O)N[C@@H](Cc1ccc(O)cc1)C(=O)N[C@@H](CCCN=C(N)N)C(=O)N[C@@H](CCCCN)C(=O)N[C@H](C(=O)N[C@@H](CC(C)C)C(=O)NCC(=O)N[C@@H](CCC(N)=O)C(=O)N[C@@H](CC(C)C)C(=O)N[C@@H](CO)C(=O)N[C@@H](C)C(=O)N[C@@H](CCCN=C(N)N)C(=O)N[C@@H](CCCCN)C(=O)N[C@@H](CC(C)C)C(=O)N[C@@H](CC(C)C)C(=O)N[C@@H](CCC(N)=O)C(=O)N[C@@H](CC(=O)O)C(=O)N[C@H](C(=O)N[C@@H](CCSC)C(=O)N[C@@H](CO)C(=O)N[C@@H](CCCN=C(N)N)C(N)=O)[C@@H](C)CC)C(C)C)[C@@H](C)O (stereo in doubt; 1)	993	–
CC[C@H](C)[C@H](NC(=O)[C@H](C)NC(=O)[C@H](CC(=O)O)NC(=O)[C@@H](C)NC(=O)[C@@H](Cc1ccc(O)cc1)NC(C)=O)C(=O)N[C@@H](Cc1ccccc1)C(=O)N[C@H](C(=O)N[C@@H](CC(N)=O)C(=O)N[C@@H](CO)C(=O)N[C@@H](Cc1ccc(O)cc1)C(=O)N[C@@H](CCCN=C(N)N)C(=O)N[C@@H](CCCCN)C(=O)N[C@H](C(=O)N[C@@H](CC(C)C)C(=O)NCC(=O)N[C@@H](CCC(N)=O)C(=O)N[C@@H](CC(C)C)C(=O)N[C@@H](CO)C(=O)N[C@@H](C)C(=O)N[C@@H](CCCN=C(N)N)C(=O)N[C@@H](CCCCN)C(=O)N[C@@H](CC(C)C)C(=O)N[C@@H](CC(C)C)C(=O)N[C@@H](CCC(N)=O)C(=O)N[C@@H](CC(=O)O)C(=O)N[C@H](C(=O)N[C@@H](CCSC)C(=O)N[C@@H](CO)C(=O)N[C@@H](CCCN=C(N)N)C(N)=O)[C@@H](C)CC)C(C)C)[C@@H](C)O (stereo in doubt; 3)	670	–
CC[C@H](C)[C@H](NC(=O)[C@H](C)NC(=O)[C@H](CC(=O)O)NC(=O)[C@@H](C)NC(=O)[C@@H](Cc1ccc(O)cc1)NC(C)=O)C(=O)N[C@@H](Cc1ccccc1)C(=O)N[C@H](C(=O)N[C@@H](CC(N)=O)C(=O)N[C@@H](CO)C(=O)N[C@@H](Cc1ccc(O)cc1)C(=O)N[C@@H](CCCN=C(N)N)C(=O)N[C@@H](CCCCN)C(=O)N[C@H](C(=O)N[C@@H](CC(C)C)C(=O)NCC(=O)N[C@@H](CCC(N)=O)C(=O)N[C@@H](CC(C)C)C(=O)N[C@@H](CO)C(=O)N[C@@H](C)C(=O)N[C@@H](CCCN=C(N)N)C(=O)N[C@@H](CCCCN)C(=O)N[C@@H](CC(C)C)C(=O)N[C@@H](CC(C)C)C(=O)N[C@@H](CCC(N)=O)C(=O)N[C@@H](CC(=O)O)C(=O)N[C@H](C(=O)N[C@@H](CCSC)C(=O)N[C@@H](CO)C(=O)N[C@@H](CCCN=C(N)N)C(N)=O)[C@@H](C)CC)C(C)C)[C@@H](C)O (stereo in doubt; 6) [listing 1 of 2 here]	–	Activity (Rattus norvegicus [2]): 374 ng/mL; Activity (Rattus norvegicus [3]): 324 ng/mL
CC[C@H](C)[C@H](NC(=O)[C@H](C)NC(=O)[C@H](CC(=O)O)NC(=O)[C@@H](C)NC(=O)[C@@H](Cc1ccc(O)cc1)NC(C)=O)C(=O)N[C@@H](Cc1ccccc1)C(=O)N[C@H](C(=O)N[C@@H](CC(N)=O)C(=O)N[C@@H](CO)C(=O)N[C@@H](Cc1ccc(O)cc1)C(=O)N[C@@H](CCCN=C(N)N)C(=O)N[C@@H](CCCCN)C(=O)N[C@H](C(=O)N[C@@H](CC(C)C)C(=O)NCC(=O)N[C@@H](CCC(N)=O)C(=O)N[C@@H](CC(C)C)C(=O)N[C@@H](CO)C(=O)N[C@@H](C)C(=O)N[C@@H](CCCN=C(N)N)C(=O)N[C@@H](CCCCN)C(=O)N[C@@H](CC(C)C)C(=O)N[C@@H](CC(C)C)C(=O)N[C@@H](CCC(N)=O)C(=O)N[C@@H](CC(=O)O)C(=O)N[C@H](C(=O)N[C@@H](CCSC)C(=O)N[C@@H](CO)C(=O)N[C@@H](CCCN=C(N)N)C(N)=O)[C@@H](C)CC)C(C)C)[C@@H](C)O (stereo in doubt; 6) [listing 2 of 2 here]	–	Activity (Rattus norvegicus [4]): inactive
CC[C@H](C)[C@H](NC(=O)[C@H](C)NC(=O)[C@H](CC(=O)O)NC(=O)[C@@H](C)NC(=O)[C@@H](Cc1ccc(O)cc1)NC(C)=O)C(=O)N[C@@H](Cc1ccccc1)C(=O)N[C@H](C(=O)N[C@@H](CC(N)=O)C(=O)N[C@@H](CO)C(=O)N[C@@H](Cc1ccc(O)cc1)C(=O)N[C@@H](CCCN=C(N)N)C(=O)N[C@@H](CCCCN)C(=O)N[C@H](C(=O)N[C@@H](CC(C)C)C(=O)NCC(=O)N[C@@H](CCC(N)=O)C(=O)N[C@@H](CC(C)C)C(=O)N[C@@H](CO)C(=O)N[C@@H](C)C(=O)N[C@@H](CCCN=C(N)N)C(=O)N[C@@H](CCCCN)C(=O)N[C@@H](CC(C)C)C(=O)N[C@@H](CC(C)C)C(=O)N[C@@H](CCC(N)=O)C(=O)N[C@@H](CC(=O)O)C(=O)N[C@H](C(=O)N[C@@H](CCSC)C(=O)N[C@@H](CO)C(=O)N[C@@H](CCCN=C(N)N)C(N)=O)[C@@H](C)CC)C(C)C)[C@@H](C)O (stereo in doubt; 7)	–	Activity (Rattus norvegicus [4]): inactive
